Reference: article PMC2839030 (Chemical research in toxicology, 2010)
pIC50: −log10 of the molar value. Like-named read-outs stand apart in the source and are kept apart here.

Tests used:
Assay type in all cases: biochemical
CYP1A1 = molecular target: T1, CYP1A1 (Homo sapiens, UniProt P04798); assay: 7-Ethoxyresorufin O-deethylation; conditions: for Type of inhibition of P450 1A1: pre-incubation assays in the presence and absence of NADPH
T1 sequence (P04798 1-512): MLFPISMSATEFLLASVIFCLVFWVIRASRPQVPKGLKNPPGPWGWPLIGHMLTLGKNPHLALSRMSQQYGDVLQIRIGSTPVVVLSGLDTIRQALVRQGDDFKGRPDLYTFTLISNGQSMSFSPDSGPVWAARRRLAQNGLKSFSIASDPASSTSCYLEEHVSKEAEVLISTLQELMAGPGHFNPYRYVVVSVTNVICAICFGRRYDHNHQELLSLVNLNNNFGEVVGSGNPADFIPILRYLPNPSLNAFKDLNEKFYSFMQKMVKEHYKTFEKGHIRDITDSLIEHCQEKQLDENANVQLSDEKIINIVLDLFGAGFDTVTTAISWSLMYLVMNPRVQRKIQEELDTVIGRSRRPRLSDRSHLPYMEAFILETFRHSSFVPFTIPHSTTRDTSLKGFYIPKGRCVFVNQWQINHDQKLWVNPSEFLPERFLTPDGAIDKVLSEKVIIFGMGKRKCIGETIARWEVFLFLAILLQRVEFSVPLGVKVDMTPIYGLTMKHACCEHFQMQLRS
Procedure, shortened: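 Human CYP1A1 supersomes with P450 reductase in 0.1 M phosphate pH 7.6 plus MgCl2, ethoxyresorufin (1.0 mM DMSO stock) and test compound in DMSO at varied concentrations. NADPH-regenerating system starts reaction, 37°C. Product fluorescence ex 530/em 585 nm. Quadratic fit of progress curves, b term as rate. IC50 from Dixon plot x-intercept. Mechanism: 5-min 37°C pre-incubation ± NADPH before substrate.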

rat CYP2B1 = molecular target: T2, rat CYP2B1 (Rattus norvegicus, UniProt P00176); assay: 7-Pentoxyresorufin O-depentylation
T2 sequence (P00176 1-491): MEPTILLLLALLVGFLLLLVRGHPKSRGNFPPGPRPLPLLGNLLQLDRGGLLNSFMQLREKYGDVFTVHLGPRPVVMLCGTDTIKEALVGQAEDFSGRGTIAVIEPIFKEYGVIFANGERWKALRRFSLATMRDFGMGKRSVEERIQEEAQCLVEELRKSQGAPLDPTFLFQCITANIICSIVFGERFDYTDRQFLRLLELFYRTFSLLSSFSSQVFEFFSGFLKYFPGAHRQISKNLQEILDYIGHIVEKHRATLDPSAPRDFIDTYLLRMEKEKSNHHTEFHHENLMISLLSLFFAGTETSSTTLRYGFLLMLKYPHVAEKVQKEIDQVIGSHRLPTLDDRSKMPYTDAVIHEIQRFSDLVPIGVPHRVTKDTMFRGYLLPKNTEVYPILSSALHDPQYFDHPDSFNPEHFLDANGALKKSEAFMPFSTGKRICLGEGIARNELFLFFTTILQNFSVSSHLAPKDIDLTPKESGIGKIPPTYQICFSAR
Procedure, shortened: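 Rat CYP2B1 supersomes (with P450 reductase and cytochrome b5) in 0.1 M potassium phosphate pH 7.6 with MgCl2, pentoxyresorufin (1.0 mM stock in DMSO) and test compound in DMSO at several concentrations, with a DMSO-only control. Reaction started with NADPH-regenerating system at 37°C; resorufin fluorescence read over time (ex 530/em 585 nm). Rates from second-order curve fits; IC50 from Dixon plot x-intercept.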

human CYP2A6 = molecular target: T3, human CYP2A6 (Homo sapiens, UniProt P11509); assay: Coumarin 7-hydroxylation assay in supersomes
T3 sequence (P11509 1-494): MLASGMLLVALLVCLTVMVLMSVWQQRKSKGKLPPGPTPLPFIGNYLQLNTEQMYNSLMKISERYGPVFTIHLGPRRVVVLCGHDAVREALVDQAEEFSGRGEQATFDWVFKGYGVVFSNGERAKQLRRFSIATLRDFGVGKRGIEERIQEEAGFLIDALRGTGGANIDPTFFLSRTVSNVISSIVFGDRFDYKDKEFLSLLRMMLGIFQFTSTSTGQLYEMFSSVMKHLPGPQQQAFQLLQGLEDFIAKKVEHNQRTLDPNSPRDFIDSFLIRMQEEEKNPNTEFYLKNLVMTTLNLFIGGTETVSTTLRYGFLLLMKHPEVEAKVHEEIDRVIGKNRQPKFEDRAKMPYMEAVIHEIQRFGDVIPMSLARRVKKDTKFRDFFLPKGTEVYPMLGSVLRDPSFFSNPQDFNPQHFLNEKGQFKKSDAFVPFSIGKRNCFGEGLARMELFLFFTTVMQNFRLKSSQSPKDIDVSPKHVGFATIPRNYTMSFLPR

human CYP1A2 = molecular target: T4, human CYP1A2 (Homo sapiens, UniProt P05177); assay: 7-Methoxyresorufin O-demethylation; conditions: for Type of inhibition of P450 1A2: pre-incubation assays in the presence and absence of NADPH
T4 sequence (P05177 2-516 limits assumed): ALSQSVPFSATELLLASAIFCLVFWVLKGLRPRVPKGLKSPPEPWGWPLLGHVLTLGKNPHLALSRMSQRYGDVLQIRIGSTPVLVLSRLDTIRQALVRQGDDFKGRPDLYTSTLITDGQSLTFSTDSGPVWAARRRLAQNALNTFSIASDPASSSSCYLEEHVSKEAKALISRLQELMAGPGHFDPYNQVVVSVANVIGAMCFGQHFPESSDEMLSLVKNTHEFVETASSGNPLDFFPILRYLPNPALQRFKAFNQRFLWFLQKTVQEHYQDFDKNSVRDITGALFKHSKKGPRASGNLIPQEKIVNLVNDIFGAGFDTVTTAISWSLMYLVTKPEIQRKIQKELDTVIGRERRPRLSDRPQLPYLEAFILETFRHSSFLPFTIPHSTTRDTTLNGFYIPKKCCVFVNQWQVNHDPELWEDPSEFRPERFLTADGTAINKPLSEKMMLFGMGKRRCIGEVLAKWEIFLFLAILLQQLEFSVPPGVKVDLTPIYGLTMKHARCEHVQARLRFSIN

Row | Compound | pIC50 (CYP1A1) | Type of inhibition of P450 1A1 (CYP1A1) | pIC50 (rat CYP2B1) | pIC50 (human CYP2A6) | pIC50 (human CYP1A2) | Type of inhibition of P450 1A2 (human CYP1A2) | pIC50 (CYP1A1; human, pH 7.6, probe 7-ethoxyresorufin)
1 | CC#Cc1cc2cccc3ccc4cccc1c4c32 [Compound 4-MEP, 4-(1-propynyl)pyrene] | 6.43 | mechanism-based inhibitors | 5.65 | < 5.00 |  |  | 
2 | CC#Cc1ccc2ccc3cccc4ccc1c2c34 [Compound 1-MEP, 1-(1-propynyl)pyrene] | 7.70 | mechanism-based inhibitors | 6.08 | < 5.00 | 7.22 | mechanism-based inhibitors | 
3 | CCC#Cc1ccc2ccc3cccc4ccc1c2c34 [Compound 1-EEP, 1-(1-butynyl)pyrene] | 6.14 | mechanism-based inhibitors | < 5.00 | < 5.00 | 6.37 | mechanism-based inhibitors | 
4 | CC#Cc1cc2ccccc2c2ccccc12 [Compound 9-MEPhen, 9-(1-propynyl)phenanthrene] | 5.58 | mechanism-based inhibitors | < 5.00 | < 5.00 |  | mechanism-based inhibitors | 5.65
5 | C#Cc1ccc2c(ccc3ccccc32)c1 [Compound 2-Ephen, 2-ethynylphenanthrene] | 6.21 | mechanism-based inhibitors | 6.77 | < 5.00 | 6.47 | mechanism-based inhibitors | 
6 | C#Cc1ccc2ccc3ccccc3c2c1 [Compound 3-Ephen, 3-ethynylphenanthrene] | 5.99 | mechanism-based inhibitors | 6.32 | < 5.00 | 6.55 | mechanism-based inhibitors | 
7 | C#Cc1ccc2ccc3cccc4ccc1c2c34 [Compound 1-EP, 1-ethynylpyrene] | 6.74 | mechanism-based inhibitors | 7.40 | < 5.00 | 6.49 | mechanism-based inhibitors | 
8 | C#Cc1cc2ccccc2c2ccccc12 [Compound 9-Ephen, 9-ethynylphenanthrene] | 6.21 | mechanism-based inhibitors | 7.15 | < 5.00 |  | mechanism-based inhibitors | 
9 | CC#Cc1ccc2c(ccc3ccccc32)c1 [Compound 2-MEPhen, 2-(1-propynyl)phenanthrene] | 6.80 | mechanism-based inhibitors | < 5.00 | < 5.00 | 6.22 | mechanism-based inhibitors | 
